pIC50, pKd: −log10 of the molar value. Activity calls are given as the source filed them. The rule behind the calls is not given here.
Tests used:
[1] = biological target: GABA-A receptor; anion channel; assay: Inhibition of GABA-A receptor by displacement of 35[S]-TBPS; format: protein-complex assay, Rattus norvegicus
In short: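 [35S]-TBPS displacement on rat brain membranes, with compounds dissolved in DMSO at a final assay concentration of 0.25%. IC50 was obtained by logistic analysis.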

[2] = biological target: Gamma-aminobutyric acid receptor subunit gamma-1 (Rattus norvegicus) (UniProt P23574); assay: (§1) Percent response with 1 uM GABA relative to current produced by 1 uM GABA alone in rat hippocampal cells; format: functional, cell-based; details: Hippocampus
Sequence of Gamma-aminobutyric acid receptor subunit gamma-1 (Rattus norvegicus) (P23574 whole entry): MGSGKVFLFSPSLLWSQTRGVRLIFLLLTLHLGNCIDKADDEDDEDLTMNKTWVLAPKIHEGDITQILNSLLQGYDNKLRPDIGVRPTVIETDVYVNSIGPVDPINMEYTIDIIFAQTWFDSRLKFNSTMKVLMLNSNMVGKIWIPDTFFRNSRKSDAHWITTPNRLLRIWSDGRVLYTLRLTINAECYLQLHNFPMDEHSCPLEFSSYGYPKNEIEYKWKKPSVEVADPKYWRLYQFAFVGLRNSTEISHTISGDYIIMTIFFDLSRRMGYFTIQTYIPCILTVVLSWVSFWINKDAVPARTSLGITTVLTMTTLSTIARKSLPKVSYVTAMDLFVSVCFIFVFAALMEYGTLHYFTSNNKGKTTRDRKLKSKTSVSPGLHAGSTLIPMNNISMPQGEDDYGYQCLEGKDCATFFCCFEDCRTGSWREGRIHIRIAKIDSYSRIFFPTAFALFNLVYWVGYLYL
In short: (§2)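 Whole-cell patch clamp on rat hippocampal cells. Current with 1 μM GABA plus 1 μM compound is expressed as percent of the current from 1 μM GABA alone.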

[3] = biological target: Gamma-aminobutyric acid receptor subunit gamma-1 (Rattus norvegicus) (UniProt P23574); assay: Percent response without GABA relative to current produced by 1 uM GABA alone in rat hippocampal cells (No response); format: functional, cell-based; details: Hippocampus
In short: (§3)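 Whole-cell patch clamp on rat hippocampal cells. Current gated by 10 μM compound without GABA is expressed as percent of the current evoked by 1 μM GABA on the same cell.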

[4] = biological target: T1, GABA-A receptor; anion channel (Rattus norvegicus) (UniProt O09028+P15431+P18506+P18508+P19969+P20236+P23574+P23576+P28471+P28473+P30191+P62813+P63079+P63138+Q91ZM7+Q9ES14); assay: as §1; format: functional, cell-based; details: Hippocampus; in short: as §2
[5] = biological target: T1, GABA-A receptor; anion channel (Rattus norvegicus); assay: Percent response without GABA relative to current produced by 1 uM GABA alone in rat hippocampal cells (gated current); format: functional, cell-based; details: Hippocampus; in short: as §3
[6] = biological target: T1, GABA-A receptor; anion channel (Rattus norvegicus); assay: Maximal binding constant (Bmax) determined in Scatchard analysis of 35[S]-TBPS binding.; format: protein-complex assay
In short: (§4)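 Scatchard analysis of [35S]-TBPS binding to rat brain membranes, with compounds dissolved in DMSO at a final assay concentration of 0.25%. Run in triplicate with triplicate determinations per point. Kd and Bmax were taken from linear regression of Scatchard-transformed data. TBPS alone vs TBPS plus test compound was compared by Student's t test.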

[7] = biological target: GABA-A receptor; anion channel; assay: Dissociation constant (Kd) determined in Scatchard analysis of 35[S]-TBPS binding.; format: protein-complex assay, Rattus norvegicus; in short: as §4

For `C[C@]12CCC3C[C@H](CCO)CCC3C1CC[C@@H]2C#N` (some centres not stated), the pIC50 [1] was 5.35, the Response [2] was 346% and the Activity [3] was “inactive”.

`C[C@]1(CC#N)CCC2C(CC[C@H]3C[C@H](O)CC[C@]23C)C1` (some centres not stated) was tested, and the pIC50 [1] was 5.49, the Response [4] was 106% and the Activity [5] was 8.

Work on `CC(=O)C[C@@]1(C)CCC2C(CC[C@H]3C[C@H](O)CC[C@]23C)C1` (some centres not stated) yielded a pIC50 [1] of 5.40, a Response [4] of 113% and a Bmax (pM (mg of protein)-1) [6] of 1.15. For the same compound, the Activity [5] was 1.

`CC(=O)[C@H]1CCC2C3CC[C@@H](CCO)CC3CC[C@@]21C` (some centres not stated) was tested, and the pIC50 [1] was 5.24, the Response [4] was 489% and the Bmax (pM (mg of protein)-1) [6] was 1.04.

`CC(=O)C1CC[C@H]2[C@@H]3CC[C@H]4C[C@H](O)CC[C@]4(C)[C@H]3CC[C@]12C` (some centres not stated) showed a pIC50 [1] of 6.74, a Response [4] of 195% and a pKd [7] of over 7.10. The Bmax (pM (mg of protein)-1) [6] was 1.22 and the Activity [5] was 30.

`C[C@]12CCC3C[C@H](CCO)CCC3C1CCC2=O` (some centres not stated) was tested, and the pIC50 [1] was 4.36 and the Response [4] was 127%.

For `CC(=O)[C@@]1(C)CCC2C(CC[C@H]3C[C@H](O)CC[C@]23C)C1` (some centres not stated), the pIC50 [1] was 5.15 and the Response [4] was 108%.
